Results on nine molecules are retold here after ChEMBL document CHEMBL1136983, “Synthesis, cleavage, and antifungal activity of a number of novel, water-soluble ester prodrugs of antifungal triazole CS-758” (Bioorg Med Chem Lett, 2009).

As usually defined, the bioavailability is the share of a dose that reaches the circulation, judged against a reference dose that is usually intravenous. Lower therefore signals little systemic uptake. By solubility is commonly meant how much of the substance goes into solution per volume. A higher solubility goes with a readily soluble substance. The term Cmax denotes the peak of the concentration-time curve.

Series [1] in a line: Bioavailability in rat at 2 mg/kg, iv. Format: ADME, organism-based. The note with it: in vivo. The method in brief:
(§1)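 Rats received a single iv dose of prodrug at 2 mg/kg, and plasma CS-758 was followed over time (average of three rats). Bioavailability (%) = AUC of CS-758 after iv prodrug / AUC of CS-758 after iv CS-758 dissolved in polyethylene glycol solution × 100.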

A short description of series [2]: Solubility in water. Type of series: physicochemical.
Series [3] concerns Liver microsomes. Kind of series: Metabolic stability in human liver microsomes assessed as formation of (2R,3R)-3-((2R,5r)-2-((1E,3E)-4-(4-cyano-2-fluorophenyl)buta-1,3-dienyl)-1,3-dioxan-5-ylthio)-2-(2,4-difluorophenyl)-1-(1H-1,2,4-triazol-1-yl)butan-2-yl 2-hydroxyacetate after 30 mins. Format: ADME, Microsome. Particulars: 0.5 h. A general note: Liver microsomes are a subcellular fraction often used to study metabolism.

In series [4] the test system is Liver microsomes. Kind of series: Metabolic stability in human liver microsomes assessed as formation of (2R,3R)-3-((2R,5r)-2-((1E,3E)-4-(4-cyano-2-fluorophenyl)buta-1,3-dienyl)-1,3-dioxan-5-ylthio)-2-(2,4-difluorophenyl)-1-(1H-1,2,4-triazol-1-yl)butan-2-yl 2-hydroxyacetate after 120 mins. Format: ADME, Microsome. The note with it: 2 h.
The subject of series [5] is Rattus norvegicus. Kind of series: Half life in rat assessed as CS-758 elimination at 2 mg/kg, iv. Type of series: ADME, organism-based. On the set-up: dose 2 mg/kg, route intravenous. Particulars: in vivo. In outline:
as §1

Series [6] relates to Candida albicans. Kind of series: Antifungal activity against Candida albicans SANK 51486 infected in mouse at 0.2 to 20 mg/kg, iv administered 2 hrs post infection measured after 24 hrs. Type of series: functional, organism-based. The method in brief: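 Mouse systemic Candida albicans infection, challenge 4.2 × 10⁵ CFU/mouse. Single dose 2 h after challenge, at 0.2, 2 or 20 mg/kg, vehicle controls. Kidney viable cell counts taken at 24 h. Mean + S.E., n = 8 per group, significance at p<0.05 and p<0.001.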

Series [7] is described as follows: Cmax in rat at 2 mg/kg, iv. Type of series: ADME, organism-based. Also noted: dose 2 mg/kg, route intravenous. The note with it: in vivo. In outline:
as §1

The structures appear in SMILES notation. Active and inactive are the calls of the source. The calls are words filed in the database; no cut-off is given here.

Molecule `C[C@@H](S[C@H]1CO[C@H](/C=C/C=C/c2ccc(C#N)cc2F)OC1)[C@@](Cn1cncn1)(OC(=O)C[N+](C)(C)C)c1ccc(F)cc1F.[Cl-]` showed a bioavailability in series [1] of 3.3%. The solubility in series [2] was > 10000 µg/mL.

On to `C[C@@H](S[C@H]1CO[C@H](/C=C/C=C/c2ccc(C#N)cc2F)OC1)[C@@](Cn1cncn1)(OC(=O)COP(=O)([O-])O)c1ccc(F)cc1F.[Na+]`, for which the outcome in series [3] and in series [4] was Active. Also, the solubility in series [2] was > 10000 µg/mL.

As to `C[C@@H](S[C@H]1CO[C@H](/C=C/C=C/c2ccc(C#N)cc2F)OC1)[C@@](Cn1cncn1)(OC(=O)COC(=O)CCC(=O)[O-])c1ccc(F)cc1F.[Na+]`, the outcome in series [3] and in series [4] was Active. Moreover, the solubility in series [2] is > 10000 µg/mL.

Consider `C[C@@H](S[C@H]1CO[C@H](/C=C/C=C/c2ccc(C#N)cc2F)OC1)[C@@](Cn1cncn1)(OC(=O)CN(C)C)c1ccc(F)cc1F`, for which the solubility in series [2] was < 1000 µg/mL.

As for `C[C@@H](S[C@H]1CO[C@H](/C=C/C=C/c2ccc(C#N)cc2F)OC1)[C@@](Cn1cncn1)(OC(=O)CN)c1ccc(F)cc1F`, in series [2], the solubility is < 1000 µg/mL.

Take `C[C@@H](S[C@H]1CO[C@H](/C=C/C=C/c2ccc(C#N)cc2F)OC1)[C@@](Cn1cncn1)(OC(=O)CCN)c1ccc(F)cc1F`: the solubility in series [2] was < 1000 µg/mL.

For the molecule `C[C@@H](S[C@H]1CO[C@H](/C=C/C=C/c2ccc(C#N)cc2F)OC1)[C@@](Cn1cncn1)(OP(=O)([O-])O)c1ccc(F)cc1F.[Na+]`, in series [5], the t1/2 amounted to 5.7 h. Besides, the outcome in series [6] was Active. For the same molecule, the solubility in series [2] is > 30000 µg/mL.

For the molecule `C[C@@H](S[C@H]1CO[C@H](/C=C/C=C/c2ccc(C#N)cc2F)OC1)[C@@](Cn1cncn1)(OC(=O)CO)c1ccc(F)cc1F`, in series [2], the solubility is < 1000 µg/mL.

`C[C@@H](S[C@H]1CO[C@H](/C=C/C=C/c2ccc(C#N)cc2F)OC1)[C@](O)(Cn1cncn1)c1ccc(F)cc1F` [EMBECONAZOLE] showed a bioavailability in series [1] of 3.3%. Moreover, in series [7], the highest concentration (Cmax) is 1300 ng/mL.
